Compounds with a hit are over-represented: about 5.4% of the library has one in this group of screens.
Rev-RRE block = HIV Rev-RRE protein-RNA interaction inhibition; P05866; Rev peptide-RRE RNA binding, FRET; inhibition, % at 8 µM; 0.79% of 97,000 active;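 active means inhibition above the screen-wide mean plus 3 SD, cut at about 35% in these data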
Target sequence (P05866 whole entry, looked up): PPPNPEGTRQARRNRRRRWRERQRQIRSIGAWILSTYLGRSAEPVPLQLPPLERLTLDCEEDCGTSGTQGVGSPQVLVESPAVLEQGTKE
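Assay system: Rev peptide and RRE RNA, both fluorescently labelled; times: 5 min preincubation and 15 min binding, 25 °C; detection: FRET, ex 480 nm, em 540 and 671 nm; read-out basis: % inhibition from 671/540 nm acceptor-to-donor ratio, scaled between controls; benchmarks: DMSO low control, neomycin B high control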
hDAT+cocaine = modulates human dopamine transporter uptake under cocaine; Q01959; LLC-PK1 hDAT cells, [14C]-dopamine uptake with cocaine IC80; actives deviate in either direction; B-score at 10 µM; 1.3% of 110,000 active;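 active means Z score or B-score, a plate-position-corrected score, falls beyond the plate's 99.7% confidence bounds, in either direction; inactive means both scores lie inside the 99.7% bounds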
EphB4 antag = antagonists of human EphB4-ephrin-B2 interaction. P54760. 0.15% of 97,000 active. inhibition, % at 7 µM. EphB4 LBD / TNYL-RAW-Alexa532 peptide, fluorescence polarization;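 active means inhibition above the screen-wide mean inhibition plus 3 SD, cut at about 15% in these data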
Cav3 T inh = blocks human Cav3.2 T-type calcium channel | O95180 | Cav3.2-expressing cells, Fluo-4 calcium fluorescence FDSS; stronger effect = lower value | B-score at 10 µM | 4% of 100,000 active;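 active means single-dose well whose peak fluorescence ratio is a statistical outlier from its plate by either plate-standardised score or position-corrected B-score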
Each line names hits and unclear results; the compound was inactive in the other large screens; [ ] = another dose, or the depositor's remark.

CCOC(=O)CN(C(=O)c1ccccc1)c1ccccc1C	none
CCn1c(C(=O)N2CCC(C(=O)NCCCSC3CCCCC3)CC2)cc2sccc21	Cav3 T inh -7
CCOC(=O)N1CCN(S(=O)(=O)c2cccc3ccc(C)nc23)CC1	none
CC(C)N(C(=O)CSc1nc2ccccc2n1Cc1ccccc1F)C(C)C	Cav3 T inh -8.98
COC(=O)C1C(=O)C2=C(CC1C)NC(C)=C(C(=O)OCCOc1ccccc1)C2c1ccc(C)o1 (stereo unspecified)	Cav3 T inh -5.15
Cc1ccc(S(=O)(=O)N(c2nc(N(C)C)nc(N(C)C)n2)n2cnnc2)cc1	none (no result: Rev-RRE block, EphB4 antag)
O=C(O)c1cnc(-c2ccccc2)nc1Sc1ccc(Cl)cc1	none
CN1C(C(=O)NCc2ccc(OC(F)(F)F)cc2)CC2Cn3c(nc4cc(Cl)c(Cl)cc43)C21 (stereo unspecified)	none (no result: Rev-RRE block, EphB4 antag)
Cc1sc(NC(=O)c2sc3nc4c(C)cccc4cc3c2N)c(C#N)c1C	Rev-RRE block 101[fluorescence artefact?]
COc1ccccc1N1CCN(C(c2ccccc2)c2nnnn2CCc2ccccc2)CC1 (stereo unspecified)	none
CCN(CC)C(c1ccc(F)cc1)c1nnnn1C1CCCCC1 (stereo unspecified)	Cav3 T inh -5.02
CCOC(=O)Cc1csc(SCC(=O)Nc2cc(Cl)ccc2Oc2ccccc2)n1	Cav3 T inh -5.64
COn1c2c(c3c4no[n+]([O-])c4ccc31)CCCC2	none
COc1ccccc1NC(=O)N1CCN(c2cccc(C(F)(F)F)c2)CC1	none
CCN(CC)S(=O)(=O)c1cccc(C(=O)Nc2ccc(Cl)cn2)c1	none
Cc1ccc(N(CC(=O)Nc2ccccc2C(=O)NCc2ccco2)S(=O)(=O)c2ccccc2)cc1C	Cav3 T inh -6.04
N#Cc1c(-c2ccccc2)ccnc1Oc1ccccc1	none
N#Cc1ccc(CSc2nnc(-c3ccccn3)n2-c2ccccc2)cc1	none
C=CCn1c(=O)c2ccccc2n2c(SCC(N)=O)nnc12	none
O=C(CSc1nnc(-c2cc3ccccc3cc2O)n1Cc1ccco1)c1ccc(F)cc1	Cav3 T inh -4
CN=c1sc2ccccc2n1CC(O)COc1ccccc1 (stereo unspecified)	none
COc1cccc(C(c2nnnn2Cc2ccccc2)N2CCN(C(=O)c3ccco3)CC2)c1OC (stereo unspecified)	none
Cn1c(C(=O)NCCN2CCCCCC2)cc2c(=O)n(C)c3ccccc3c21	none
Cc1c(NC(=O)c2cnn3c2NC(c2ccc(Br)cc2)CC3C(F)(F)F)c(=O)n(-c2ccccc2)n1C (stereo unspecified)	Cav3 T inh -7.8
COc1ccc(C(c2nnnn2Cc2ccc(F)cc2)N2CCN(c3ccc(OC)cc3)CC2)cc1 (stereo unspecified)	none (no result: Cav3 T inh)
Cc1cn(-c2cc(C(=O)Nc3ccc(C)c(NC(=O)C(=O)c4c[nH]c5ccccc45)c3)cc(C(F)(F)F)c2)cn1	none (no result: Rev-RRE block, EphB4 antag)
Cc1cccc(-n2nnc(C(=O)NC3CCCc4ccccc43)c2N)c1 (stereo unspecified)	Cav3 T inh -6.65
O=C(Cn1cnc2c(nnn2Cc2ccc(F)cc2)c1=O)N1CCN(c2ccccc2)CC1	none (no result: hDAT+cocaine, Cav3 T inh)
Clc1ccc(-c2cn3cccnc3n2)cc1Cl	Rev-RRE block 39.2
CCOC(=O)Cc1cnc(NC(=O)Cn2nnc(-c3ccc(OCC)cc3)n2)s1	Cav3 T inh -7.2
COc1ccc(OC)c(C(=O)c2coc3ccc(O)cc23)c1	Cav3 T inh -4.68
CSc1nc(C)c2c(n1)N(c1ccc(C(C)C)cc1)CC2	none (no result: hDAT+cocaine, Cav3 T inh)
CCCCCn1c(CN2CCN(c3cccc(Cl)c3)CC2)nc2c1c(=O)n(C)c(=O)n2C	none
CCC1CCC/C1=N\NC(=O)c1cc(C)[nH]n1 (stereo unspecified)	none
COc1ccc(-c2nn(C)c(=O)c3ccccc23)cc1CNC(=O)CN1CCOCC1	none (no result: Cav3 T inh)
Cc1cccc2sc(NC(=O)C3c4ccccc4Oc4ccccc43)nc12	Cav3 T inh -3.34
COc1ccc(-c2onc(C)c2-c2ccc(C(=O)OC(C)C)o2)c(O)c1	Cav3 T inh -5.23
CCOC(=O)/C=C1\SCC(=O)N1CCOc1cccc(Br)c1	Cav3 T inh -4.3 (no result: Rev-RRE block, EphB4 antag)
COc1ccccc1C(c1nnnn1CCc1ccccc1)N1CCCCCC1 (stereo unspecified)	Cav3 T inh -9
CC1=NCCN1S(=O)(=O)c1cc(Cl)ccc1Cl	none
CC(NC(=O)Nc1ccc(F)cc1F)c1ccncc1 (stereo unspecified)	none (no result: Cav3 T inh)
CC(=O)c1ccc(N2CCN(C(=O)c3ccco3)CC2)c(F)c1	none
COC(=O)NC(NC(=S)Nc1ccc([N+](=O)[O-])cc1)C(Cl)(Cl)Cl (stereo unspecified)	hDAT+cocaine -2.77
CNC(=O)c1[nH]cnc1C(=O)N[C@@H](C)C(=O)OCc1ccccc1	hDAT+cocaine 2.4 (no result: Rev-RRE block, EphB4 antag)
CCOc1cc(/C=C(/C#N)C(=O)Nc2ccc(O)cc2)cc(Br)c1O	Rev-RRE block 117.4[fluorescence artefact?], hDAT+cocaine -3.4, Cav3 T inh -7.94
CCC(=O)Oc1c(-c2ccccc2)c2nc3ccccc3nc2c2ccccc12	Rev-RRE block 111.5[fluorescence artefact?] (no result: hDAT+cocaine, Cav3 T inh)
COc1ccc(CCN2CC34C=CC(O3)C(C(=O)NCc3ccccc3Cl)C4C2=O)cc1OC (stereo unspecified)	none
N#Cc1ccc(CSc2nnc(-c3cccs3)n2-c2ccccc2)cc1	Cav3 T inh -5.8
CC(=O)n1cc([C@@H]2C=C(C(=O)NCc3ccccc3)O[C@H](OCc3ccc(CO)cc3)C2)c2ccccc21	hDAT+cocaine 2.16 (no result: Rev-RRE block, EphB4 antag)
CC(/C=C(\NC(=O)c1ccccc1)C(=O)N=Nc1c(O)[nH]c2ccc(C)cc12)=C\c1ccccc1	none (no result: Cav3 T inh)
CCOC(=O)/C=C1\SCC(=O)N1CC(=O)Nc1ccc(C(C)C)cc1	Cav3 T inh -3.8
COc1ccc(C(=O)n2c(SC)nc3cc4c(cc32)OCCO4)cc1	none
C=CCn1c(SCC(=O)Nc2ncc(Cc3cc(Cl)ccc3Cl)s2)nnc1-c1ccncc1	none
CC(C)(C)N(Cc1ccccc1)C(=O)c1ccc2c(c1)OCCO2	Cav3 T inh -4.3
Cc1ccc2nc(/C(C#N)=C\c3ccc(N4CCOCC4)o3)[nH]c2c1	Rev-RRE block 135.3[fluorescence artefact?], Cav3 T inh -5.01
C=CCn1c(CCNC(=O)c2ccccc2F)nnc1SCC(=O)Nc1nc2ccccc2s1	none
COCCN1C(=O)N[C@@H](c2ccccc2)C(C(C)=O)=C1C	none (no result: Rev-RRE block, EphB4 antag)
CCOC(=O)n1c(=O)n(Cc2ccc(Cl)c(Cl)c2)c2ccccc21	none (no result: Cav3 T inh)
CN(C)c1ccc(/C=C/c2cc[n+](C)cc2)cc1	Rev-RRE block 49[fluorescence artefact?], hDAT+cocaine -3.7
COC(=O)c1cc(CN2CCN(c3ccccc3C)CC2)ccc1O	none
Cc1cc2c3c(c1)C1(C(=O)N3C(C)(C)CC2C)C(C#N)=C(N)Oc2cc(O)ccc21 (stereo unspecified)	none
CCCN1CCCc2cc(CN)ccc21	Rev-RRE block 46.3, hDAT+cocaine -2.38
O=S(=O)(c1cccc(S(=O)(=O)N2CCC(Cc3ccccc3)CC2)c1)N1CCOCC1	Cav3 T inh -5.91
Cc1sc2ncnc(OCC(=O)NCC3CCCO3)c2c1C (stereo unspecified)	hDAT+cocaine -3.3
COc1ccc(-c2nnc(SCC(=O)c3cccs3)o2)cc1	Cav3 T inh -5.19 (no result: Rev-RRE block, EphB4 antag)
CCN(Cc1cc2cc(OC)ccc2[nH]c1=O)C(=O)Cc1ccc(OC)cc1	hDAT+cocaine -3.21 (no result: Cav3 T inh)
COc1ccc(Br)cc1[C@H]1[C@H]2C=CC[C@@H](C)[C@@H]2C(=O)N1Cc1ccccc1	none (no result: Rev-RRE block, EphB4 antag)
CC(C)N(CCCNC(=O)C1CCN(S(=O)(=O)N2CCOCC2)CC1)Cc1ccccc1	none (no result: hDAT+cocaine, Cav3 T inh)
CC(=Nc1ccc(O)cc1)c1sc2ccccc2c1O	Rev-RRE block 42
O=C(c1cccs1)N(Cc1nc2sc3c(c2c(=O)[nH]1)CCCC3)C1CCCC1	none
O=C(CSCc1cccc(Br)c1)N1CCOCC1	none
N#Cc1c(NC(=O)CSc2nnc(-c3ccccc3O)n2-c2ccccc2)sc2c1CCCC2	Cav3 T inh -4.8

Bioassay records: PubChem, several laboratories
